Test results from paper PMC7534582 (Cancer cell, 2019).

Legend:
Assay type in all cases: cell-based, human
[1] = system: SIRT3 depleted OCI-LY1 cells; assay: Rescue of proliferation arrest caused by SIRT3 depletion; conditions: OCI-LY1, Figure S5C
[2] = system: SIRT3 depleted Karpas 422 cells; assay: Rescue of proliferation arrest caused by SIRT3 depletion; conditions: Karpas 422, 4-day exposure
Outline: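 Karpas 422 cells were infected with YFP-carrying lentivirus bearing SIRT3 or control shRNA and exposed for 4 days to test compounds, alone or combined. Viable YFP+ (transduced) and YFP− (non-transduced) populations were quantified by flow cytometry. Abundance was normalized to the first time point.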

[3] = system: SIRT3 depleted HBL1 cells; assay: Rescue of proliferation arrest caused by SIRT3 depletion; conditions: HBL1, Figure S5D
[4] = system: DLBCL cells with SIRT3 shRNA; assay: Rescue of autophagy; conditions: DMKG 4 mM for 3-4 hr
Outline: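 DLBCL cells carrying SIRT3 or control shRNA were incubated with test compound (4 mM) for 3-4 hr, then collected for Western blot with LC3 and SIRT3 antibodies. Detection used a peroxidase-conjugated secondary antibody and enhanced chemiluminescence. LC3II/LC3I ratios were obtained by densitometry and normalized to control cells.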

| Compound | Rescue of proliferation arrest caused by SIRT3 depletion [1] | Rescue of proliferation arrest caused by SIRT3 depletion [2] | Rescue of proliferation arrest caused by SIRT3 depletion [3] | Rescue of LC3II/LC3I ratios (autophagy) after SIRT3 depletion [4] |
| --- | --- | --- | --- | --- |
| COC(=O)CCC(=O)C(=O)OC [DMKG, dimethyl-αKG] | DMKG alone rescued | DMKG alone rescued | required both DMKG and MP | rescued LC3II/LC3I ratios |
| COC(=O)C(C)=O [MP, methyl-pyruvate] |  |  | required both DMKG and MP |  |
